# Screens from PubChem BioAssay.
# Hits are enriched below; roughly 3.9% of the tested compounds scored in any of these assays.
# Rad51 HR inh = Rad51 (human) homologous recombination inhibition. Q06609. hRad51 DNA strand exchange, fluorescence dequenching. inhibition, % at 10 µM. 200,000 tested, 0.085% active. AID 1385;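 active means inhibition above 40% at the single screening dose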
# Target sequence (Q06609 whole entry, looked up): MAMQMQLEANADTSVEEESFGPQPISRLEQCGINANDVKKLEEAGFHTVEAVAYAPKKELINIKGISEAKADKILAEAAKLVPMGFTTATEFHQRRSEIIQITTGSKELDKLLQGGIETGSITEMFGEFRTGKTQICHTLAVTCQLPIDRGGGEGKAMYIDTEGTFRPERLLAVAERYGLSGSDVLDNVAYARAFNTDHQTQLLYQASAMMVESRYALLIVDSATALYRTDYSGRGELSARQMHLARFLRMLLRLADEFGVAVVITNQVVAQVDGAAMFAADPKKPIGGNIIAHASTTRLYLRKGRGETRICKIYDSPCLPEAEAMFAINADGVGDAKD
#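 System: hRad51 filaments on single-stranded DNA; reagent: Fluorescein- and BHQ1-tagged 47-mer duplex; compound dosing: one concentration, 10 µM final; timing: filaments 15 min 37 °C, then compound 30 min; measured by: fluorescein emission 520 nm, excitation 485 nm; benchmarks: per-plate controls and blanks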
# FLuc inhib CS = counter-screen for luciferase assay inhibitors: firefly luciferase inhibition; P08659; ATPLite firefly luciferase biochemical luminescence, 10 min; inhibition, % at 10 µM; 200,000 tested, 1.5% active;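 active means inhibition above about 50% when tested at 10 µM, limit read from the data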
# STAT1 activator = increases IFN-gamma driven STAT1 reporter signal; AID 932; NIH 3T3 STAT1-luciferase reporter, luminescence; 100% = IFN-gamma alone, no compound; 200,000 tested, 2.6% active; activation (% of control), % at 5.5 µM;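 active means activation above the screen-wide mean activation plus 3 SD, cut at about 130% in these data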
# NF-kB neuron act = compounds increasing NF-kB expression in human neuronal cells; NF-kB reporter expression; hits give high values; fold change at 12.5 µM; 190,000 tested, 1.6% active; in the data active means fold change above about 3.3
# FLuc act counter = firefly luciferase counter-screen for stimulation assays; 200,000 tested, under 10 active; activation factor at 10 µM; AID 1027; ATPlite luciferase biochemical, luminescence, 10 min; 0 = ATP-free wells, 1 = DMSO control; P08659;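 active means luciferase activation factor, scaled between plate controls, of at least 2 with compound at 10 µM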
#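 Assay system: Luciferase/luciferin detection reagent, cell-free biochemical luciferase assay / Read-out: luciferase activation / Benchmarks: No-ATP low control, compound-free enzyme-plus-ATP high control / Medium: PBS buffer for ATP / Detection: luminescence measurement of luciferase light output / Schedule: 10 min at ambient temperature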
# APP 5'UTR act = APP 5'UTR luciferase reporter activation; activation, % at 2 µM; AID 1276; SH-SY5Y APP 5'UTR luciferase reporter, luminescence; zero percent = DMSO vehicle wells; 190,000 tested, 1% active;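 active means activation above a set limit, based on mean plus 3 SD of controls, cut at about 140% in these data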
# Hits are given with their value; n = inactive; x = not tested or not shown.
SMILES,Rad51 HR inh,FLuc inhib CS,STAT1 activator,NF-kB neuron act,FLuc act counter,APP 5'UTR act
CCCCCn1cnc2sc(-c3ccccc3)cc2c1=O,n,n,148.8,4.81,n,n
COc1ccc(-c2nc(-c3ccncc3)no2)cc1OC,n,n,132.0,n,n,n
Cc1ccc(NC(=O)CCn2nc([N+](=O)[O-])cc2C)nc1,n,n,n,n,n,n
Nc1cc(-c2ccc(Br)cc2)[nH]n1,x,n,n,n,n,n
COCCCN=C1NN=C(c2cc(C)n(Cc3ccccc3Cl)c2C)CS1,n,n,n,n,n,n
Cc1ccsc1C(=O)N/N=C/C=C/c1ccccc1[N+](=O)[O-],n,n,n,n,n,n
CN(C)/C=C1/C(=O)N(c2ccc([N+](=O)[O-])cc2)N=C1c1ccccc1,n,n,144,n,n,n
O=C1COc2ccc(N3C(=O)C=CC3=O)cc2N1,n,n,n,n,n,n
CCOC(=O)Cc1csc(NC(=S)NC(=O)c2ccc(Cl)cc2)n1,x,58.8,n,n,n,n
COc1cccc(C(=O)Nc2ccc(NC(=O)C(C)(C)C)cn2)c1,n,88,n,n,n,138
C/C(=C\c1ccccc1)C(=O)Nc1ccc(S(=O)(=O)Nc2ncccn2)cc1,n,n,n,n,n,n
Nc1nc(COc2ccc3ccccc3c2)cs1,n,n,138,n,n,n
C#CCOCCOCCOCCNc1nc(N2CCN(C(=O)[C@H](CCCCN)n3cc([C@@H](N)CO)nn3)CC2)nc(N2CCN(C(=O)[C@H](Cc3cc4ccccc4[nH]3)n3cc([C@@H](N)CC(C)C)nn3)CC2)n1,x,n,n,n,n,n
COc1ccc2o/c(=N/NC(=O)c3cccs3)c(C(N)=O)cc2c1,n,n,138,n,n,n
c1ccc(CSc2ccc(-c3cccs3)nn2)nc1,n,n,136,n,n,n
COc1ccc(CN2CCN(CCCCOc3ccc(Cl)cc3)CC2)c(OC)c1OC,x,n,n,n,n,n
COc1ccc(Nc2ccnc3ccccc23)cc1,n,n,n,n,n,n
Cc1ccc(OCC(=O)O/N=C(\N)c2cccnc2)cc1,n,n,n,n,n,n
COc1ccc(C2(CNC(=O)c3ccc(OCC(C)C)cc3)CCOCC2)cc1,n,n,n,n,n,n
Cc1ccc(N2CC(=O)Nc3c(oc4nc(-c5ccccc5)cc(C)c34)C2=O)cc1,n,x,x,x,x,x
CCN(CC)C(=O)Oc1ccc(Br)cc1C(=O)Nc1ccc(F)cc1F,n,x,x,x,x,x
COC(=O)c1sc2nc(-c3ccco3)ccc2c1N,n,83.6,141.4,n,n,161.7
Cc1ccc(C(=O)Nc2nccc(-c3cccs3)n2)cc1,n,n,n,n,n,n
O=C(CCS(=O)(=O)c1ccccc1)Nc1cccc(-c2nc3ccccc3s2)c1,n,n,n,3.7,n,n
O=C(NCCOc1ccccc1)c1ccc2c(c1)OCO2,n,51,n,n,n,n
SMILES,Rad51 HR inh,FLuc inhib CS,STAT1 activator,NF-kB neuron act,FLuc act counter,APP 5'UTR act
CC(=O)Nc1ccc(NC(=O)c2ccc(Cl)nc2)cc1,41.5,x,x,x,x,x
CCOC(=O)CSc1nc2cccnc2n1C,n,n,n,n,n,n
COc1ccc(OC)c(/C=C2\SC(=S)N(Cc3cccnc3)C2=O)c1,n,n,n,3.85,n,n
CC(C)CC(NC(=O)C(CO)NC(=O)C1CCC(=O)N1)C(N)=O (centres undefined),n,n,n,n,n,n
CCN(CC)C(=O)Oc1ccc(Br)c2ccccc12,n,n,n,n,n,n
COc1ccccc1C(=O)Nc1ccc2c(c1)nc1n2CCN(Cc2ccccc2)C1,n,n,n,n,n,n
Cc1ccc2nc(-c3ccc(SCC(=O)Nc4ccc5c(c4)OCCO5)nc3)[nH]c2c1,x,62,n,n,n,n
CC1CC(C)CN(c2ncnc3c2cnn3-c2ccc(Cl)cc2)C1 (centres undefined),n,n,n,n,n,233.0
COc1ccc(-c2noc(-c3ccc4c(c3)OCO4)n2)cc1,n,n,n,3.9,n,n
COc1ccc(NC(=S)Nc2ncccc2C)cc1OC,n,n,131,n,n,n
NC1=NC(=O)/C(=C\c2cccnc2)S1,n,n,n,n,n,n
Cc1cccc(-c2noc(-c3ccc(Cl)cc3[N+](=O)[O-])n2)c1,n,n,n,5.34,n,177.6
O=C(Nc1ccc2c(c1)CCC2)c1ccc(Cl)nc1,n,n,162.9,4,n,n
COC(=O)N/N=C\C=C\c1ccc2c(c1)OCO2,n,n,n,n,n,n
Cc1ccc(C(=O)Nc2sc3c(c2C#N)CCCCC3)cc1C,n,n,134,n,n,n
COc1ccc(C(=O)Nc2cccc(/C(C)=N/NC(=O)c3ccc([N+](=O)[O-])cc3)c2)cc1OC,n,n,n,n,n,n
O=C(CSc1nnc(CNC(=O)c2ccccc2F)o1)NCc1ccccc1,n,n,n,n,n,n
Cn1c(=O)c2[nH]c(N=Nc3ccc(N)cc3N)nc2n(C)c1=O,n,x,x,x,x,x
O=C(Nc1ccncc1)C1COc2ccccc2O1 (centres undefined),n,n,n,n,n,n
O=C1CC(c2ccco2)CC2=C1C1c3ccccc3C(=O)N1c1ccccc1N2 (centres undefined),n,n,n,8.4,n,n
CCCc1cnc(NCCNCC(O)COc2ccc(Cl)c(Cl)c2)nc1 (centres undefined),n,x,x,x,x,x
Cc1nn(-c2ccccc2)c(N)c1N=O,n,x,x,x,x,x
COc1ccc(-c2nc3ccccc3n2OCC(=O)O)cc1,x,72,n,n,n,n
c1ccc(-c2nc3cc4ccccc4cc3[nH]2)nc1,n,95,n,n,n,157
Cc1ccc(S(=O)(=O)c2nc(-c3ccco3)oc2SCC(=O)NCC2CCCO2)cc1 (centres undefined),n,n,n,n,n,n
SMILES,Rad51 HR inh,FLuc inhib CS,STAT1 activator,NF-kB neuron act,FLuc act counter,APP 5'UTR act
O=C(N/N=C\c1ccc(OC(=O)c2cccs2)cc1)c1ccc(Cl)cc1,n,n,n,n,n,n
CCCCC1=CC2=CC(=O)C(C)(OC(=O)c3ccco3)C(=O)C2=CO1 (centres undefined),n,x,x,x,x,x
Cc1cc(C)nc(N/N=C/c2cc(Br)ccc2O)n1,n,x,x,x,x,x
CCC1SC(=NC(=O)c2ccc(Cl)c(Cl)c2)NC1=O (centres undefined),n,59,n,n,n,n
N#Cc1c(NC(=O)/C=C/c2ccco2)sc2c1CCCC2,n,n,174,n,n,n
Cc1cccc(-c2noc(-c3ccoc3C)n2)c1,n,n,149.9,n,n,n
COc1ccc2c(c1OC)C(=O)N(c1ccccn1)C2,n,n,148.9,n,n,n
O=C(NCCc1ccc(F)cc1)Nc1ccc2c(c1)OCO2,x,n,134,n,n,n
CCOc1c(Cl)cc(C(=O)Nc2ccccc2C(=O)O)cc1Cl,n,n,n,3.96,n,n
CNC(=O)c1[nH]cnc1C(=O)Nc1ccc(OC)cc1,n,x,x,x,x,x
